Molecules are shown by their SMILES. In brackets after ≈: the same amount, converted by molar mass. Activity calls are given as the source filed them.

Test [1] relates to Staphylococcus aureus. Put plainly: Antibacterial activity against penicillin G-resistant/penicillinase producing Staphylococcus aureus isolate C1P15 by broth microdilution method. Type of test: functional. Summed up: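 Broth microdilution per EUCAST on the clinical S. aureus isolate C1P15 (penicillinase producer, penicillin G resistant). Inoculum 10⁶ bacteria per mL. Run in triplicate. S. aureus ATCC 29213 served as the quality-control strain.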

Test [2] deals with Staphylococcus aureus. Put plainly: Bactericidal activity against penicillin G-resistant/penicillinase producing Staphylococcus aureus isolate C1P15 by broth microdilution method. The format is functional. An outline of the steps:
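MBC on clinical S. aureus isolate C1P15 (penicillinase, penicillin G resistant), following EUCAST broth microdilution at 10⁶ bacteria per mL, in triplicate. The MIC dilution and at least two more concentrated dilutions were plated and enumerated as CFU/mL. S. aureus ATCC 29213 served as quality control.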
Background: Dilution methods test growth across graded concentrations, often in twofold steps.

The test system of test [3] is Staphylococcus aureus. Put plainly: Bactericidal activity against Staphylococcus aureus ATCC 29213 by broth microdilution method. The format is functional. An outline of the steps: (§1)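 Clinical resistant isolates and quality control strains (S. aureus ATCC 29213, E. coli ATCC 25922) are tested by EUCAST broth microdilution with a 10⁶ bacteria/mL inoculum, in triplicate, with or without a fixed adjuvant concentration. For MBC, the MIC dilution and at least two more concentrated dilutions are plated and CFU/mL counted.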

The subject of test [4] is Staphylococcus aureus. Nature of the test: Antibacterial activity against Staphylococcus aureus ATCC 29213 by broth microdilution method. The format is functional. An outline of the steps: as §1
The subject of test [5] is Staphylococcus aureus. Nature of the test: Antimicrobial activity against methicillin-resistant Staphylococcus aureus USA300 TCH1516 at 30 ug after 20 hrs by disk diffusion assay. The format is functional. Particulars: USA300_TCH1516.
Test [6] concerns Bacillus subtilis subsp. subtilis str. JH642. Put plainly: Bactericidal activity against Bacillus subtilis JH642 assessed as clearing of bacterial culture at 50 ug/ml upto 9 hrs. Type of test: functional. Summed up:
(§2)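 B. subtilis JH642 grown overnight in LB, diluted into 20 mL LB at OD600 0.05, grown at 37 °C. Compound added at OD600 0.5–0.6. OD600 followed before and after addition over several hours. Vancomycin served as bactericidal control and chloramphenicol as bacteriostatic control.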

Test [7] has the same test system. Put plainly: Bactericidal activity against Bacillus subtilis JH642 assessed as bacterial cell lysis at 50 ug/ml upto 9 hrs. Type of test: functional. Summed up: as §2
In test [8] the test system is Staphylococcus aureus. Put plainly: Bactericidal activity against methicillin-resistant Staphylococcus aureus USA300 TCH1516 at 50 ug/ml upto 9 hrs. Particulars: USA300_TCH1516. Type of test: functional. An outline of the steps:
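Culture inoculated at OD600 0.05 and grown until OD600 reaches 0.5–0.6, when additives are added; chloramphenicol and vancomycin serve as controls. OD600 is followed before and after addition for several hours. For S. aureus the assay uses fewer time points and a smaller volume.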

The test system of test [9] is Escherichia coli. Put plainly: Antibacterial activity against Escherichia coli ATCC 25922 by broth microdilution method. The format is functional. An outline of the steps: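 Broth microdilution per EUCAST, quality-control strain alongside resistant clinical isolates; inoculum 10⁶ bacteria per mL; run in triplicate with or without adjuvant at fixed 25 µg/mL combined with β-lactams or ofloxacin. MIC read as lowest concentration with no growth; MBC from plating the MIC dilution and at least two higher dilutions, counting CFU/mL.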

The test system of test [10] is Escherichia coli. Put plainly: Bactericidal activity against amoxicillin-resistant Escherichia coli isolate G28 harboring beta-lactamase by broth microdilution method. Type of test: functional. An outline of the steps: as §1
For test [11], the system named is Escherichia coli. Particulars: 200 uM.

The term MIC denotes the lowest concentration found to suppress growth. Usually MBC stands for the smallest concentration meeting the test's criterion for killing. Low values mean greater bactericidal potency, high ones weaker bactericidal potency. Consider `Cc1onc(-c2ccccc2Cl)c1C(=O)N[C@@H]1C(=O)N2[C@@H]1SC(C)(C)[C@@H]2C(=O)O` [CLOXACILLIN], for which the MIC in test [1] and in test [4] was 1 µg/mL (≈ 2.29 µM) throughout. In addition, the MBC in test [2] and in test [3] was 1 µg/mL (≈ 2.29 µM) in each case.

Regarding `CN[C@H](CC(C)C)C(=O)N[C@H]1C(=O)N[C@@H](CC(N)=O)C(=O)N[C@H]2C(=O)N[C@H]3C(=O)N[C@H](C(=O)N[C@H](C(=O)O)c4cc(O)cc(O)c4-c4cc3ccc4O)[C@H](O)c3ccc(c(Cl)c3)Oc3cc2cc(c3O[C@@H]2O[C@H](CO)[C@@H](O)[C@H](O)[C@H]2O[C@H]2C[C@](C)(N)[C@H](O)[C@H](C)O2)Oc2ccc(cc2Cl)[C@H]1O`, the result in [5], in [6], in test [7] and in test [8] was Active.

On to `CO/N=C(\C(=O)N[C@@H]1C(=O)N2C(C(=O)O)=C(COC(C)=O)CS[C@H]12)c1csc(N)n1` [CEFOTAXIME], for which the MIC in test [9] amounted to 0.125 µg/mL (≈ 0.274 µM). In test [10], this compound came in with a minimal bactericidal concentration (MBC) of 1 µg/mL (≈ 2.2 µM).

As for `O=C(O)c1cn(C2CC2)c2cc(N3CCNCC3)c(F)cc2c1=O`, in [11], the inhibition result is “Active”.

For the origin of these results see ChEMBL document CHEMBL3860044, “The Rational Design, Synthesis, and Antimicrobial Properties of Thiophene Derivatives That Inhibit Bacterial Histidine Kinases” (J Med Chem, 2016).
